Experimental data published in paper PMC4014002 (The FEBS journal, 2014).
Residue numbers refer to the chain shown, from its start. “And” between values parts separate entries of the source, which are not always exact repeats. Equal entries are not always repeated. Structures can show the parent of a compound that is named as a salt. Where two headings read alike, the source gives them in different places. Blank lines part the entries; values can stand above or below the molecule they belong to.

What was measured:
rat L-FABP [1] = molecular target: T1, rat L-FABP (Rattus norvegicus, UniProt P02692); assay: Circular dichroism, ligand-induced secondary structure change; conditions: rat L-FABP 0.5 μM, 5 μM ligand, CD
T1 sequence (P02692 1-127): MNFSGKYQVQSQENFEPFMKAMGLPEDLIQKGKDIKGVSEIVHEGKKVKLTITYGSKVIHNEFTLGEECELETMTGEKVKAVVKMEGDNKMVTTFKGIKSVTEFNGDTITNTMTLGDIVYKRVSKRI
How it was run: (§1)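 Recombinant delipidated L-FABP (0.5 μM, by amino acid analysis) in 10 mM potassium phosphate pH 7.4. Ligand added to 5 μM from a 500 μM ethanol stock, giving 1% ethanol final. Stirred 10 min at 25 °C, then scanned 185–250 nm. Ten scans were averaged, buffer/ligand/ethanol background subtracted and smoothed. Secondary structure was analysed by CONTIN against the SDP48 reference set, and % change was taken relative to protein alone.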

[2] = molecular target: T2, human wild-type L-FABP T94T (Homo sapiens, UniProt P07148); assay: as above; conditions: T94T 0.5 μM, 5 μM ligand, CD
T2 sequence (P07148 1-127): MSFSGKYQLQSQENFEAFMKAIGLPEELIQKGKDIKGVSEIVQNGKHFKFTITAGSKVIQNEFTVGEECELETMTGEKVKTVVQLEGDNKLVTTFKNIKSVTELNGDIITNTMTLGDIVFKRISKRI
How it was run: as §1

[3] = molecular target: T3, human L-FABP T94A variant (Homo sapiens, UniProt P07148, T94A); assay: as above; conditions: T94A 0.5 μM, 5 μM ligand, CD
T3 sequence (P07148 1-127 T94A): T2 sequence (P07148 1-127) with T94A
How it was run: as §1

rat L-FABP [4] = molecular target: T1, rat L-FABP; assay: ANS binding to L-FABP
[5] = molecular target: T2, human wild-type L-FABP T94T; assay: ANS binding to L-FABP
[6] = molecular target: T3, human L-FABP T94A variant; assay: ANS binding to L-FABP
human L-FABP = human L-FABP bound one ANS; cited from earlier work
rat L-FABP [7] = molecular target: T1, rat L-FABP; assay: ANS displacement assay; type: binding
How it was run: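 Recombinant rat L-FABP (500nM, quantified by amino acid analysis) incubated 10 min with ANS (35μM) at pH 7.4, then titrated with small ligand aliquots. ANS emission scanned 410–600nm (380nm excitation). % ANS fluorescence remaining plotted vs ligand concentration gives EC50.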

[8] = molecular target: T2, human wild-type L-FABP T94T; assay: ANS displacement assay; type: binding
[9] = molecular target: T3, human L-FABP T94A variant; assay: ANS displacement assay; type: binding
[10] = test system: L-FABP T94A variant human subjects; conditions: cited from earlier work
T94T and T94A = conditions: cited from earlier work
[11] = read-out: ANS Displacement – Ki, T94T 500nM, ANS 35μM, ND: no displacement
[12] = read-out: ANS Displacement – Ki, T94A 500nM, ANS 35μM, ND: no displacement
[13] = read-out: ANS Displacement – Ki, rat L-FABP 500nM, ANS 35μM, ND: no displacement

change in secondary structure (L-FABP/ligand – L-FABP only) (rat L-FABP [1]): no or only small changes
change in secondary structure (L-FABP/ligand – L-FABP only) [2]: no or only small changes
change in secondary structure (L-FABP/ligand – L-FABP only) [3]: no or only small changes
Structure (SMILES): CCCCCCCC/C=C\CCCCCCCC(=O)OC(CO)CO [2-OMG, 2-oleoyl glycerol]

Structure (SMILES): O=S(=O)(O)c1cccc2cccc(Nc3ccccc3)c12 [ANS, 1-anilinonaphthalene-8-sulfonic acid]
Kd (rat L-FABP [4]): 2.5 ± 0.2 µM
Fluorescence emission Maximum (rat L-FABP [4]; ANS bound to rat L-FABP): 477 nm
Bmax (rat L-FABP [4]; forward titration, 500nM rat L-FABP): 1.4 and 1.42 ± 0.01
A.U./nM when fully bound (ANS fluorescence intensity/nM) (rat L-FABP [4]; reverse titration, ANS 100nM, rat L-FABP): 0.8 A.U./nM and 0.78 ± 0.02 A.U./nM
Kd [5]: 2.3 ± 0.1 µM
Fluorescence emission Maximum ([5]; ANS bound to T94T): 480 nm
A.U./nM when fully bound (ANS fluorescence intensity/nM) ([5]; reverse titration, ANS 100nM, T94T): 1.0 A.U./nM and 1.03 ± 0.01 A.U./nM
Kd [6]: 2.4 ± 0.1 µM
Fluorescence emission Maximum ([6]; ANS bound to T94A): 480 nm
A.U./nM when fully bound (ANS fluorescence intensity/nM) ([6]; reverse titration, ANS 100nM, T94A): 1.0 A.U./nM and 0.98 ± 0.04 A.U./nM
Kd (human L-FABP): 2 µM

Ki (rat L-FABP [7]): 0.11 ± 0.006 µM
Ki [8]: 0.113 ± 0.006 µM
Ki [9]: 0.108 ± 0.006 µM
change in secondary structure (L-FABP/ligand – L-FABP only) [3]: < 8%
Structure (SMILES): CCCCC/C=C\C/C=C\C/C=C\C/C=C\CCCC(=O)O [Arachidonic acid, arachidonic acid]

Ki (rat L-FABP [7]): 0.081 ± 0.015 µM
Ki [8]: 0.072 ± 0.005 µM
Ki [9]: 0.065 ± 0.009 µM
Structure (SMILES): CC/C=C\C/C=C\C/C=C\C/C=C\C/C=C\C/C=C\CCC(=O)O [Docosahexaenoic acid, cis-4,7,10,13,16,19-docosahexaenoic acid]

Ki (rat L-FABP [7]): 0.24 ± 0.03 µM
Ki [8]: 0.2 ± 0.03 µM
Ki [9]: 0.19 ± 0.01 µM
Structure (SMILES): CCC=CCC=CCC=CCC=CC/C=C\CCCC(=O)O [Eicosapentaenoic acid, cis-5,8,11,14,17-eicosapentaenoic acid]

Ki [8, 11]: 0.052 ± 0.007 µM
Ki [9, 12]: 0.036 ± 0.004 µM
Structure (SMILES): CCCCCCCC/C=C\CCCCCCCC(=O)OC[C@@H](O)COP(=O)(O)O [LPA, Oleoyl-L-α-lysophosphatidic acid sodium salt]

Ki (rat L-FABP [7]): 0.081 ± 0.005 µM
Ki [8]: 0.113 ± 0.005 µM
Ki [9]: 0.132 ± 0.003 µM
Structure (SMILES): CCCCC/C=C\C/C=C\CCCCCCCC(=O)O [Linoleic acid, linoleic acid]

Ki (rat L-FABP [7]): 0.043 ± 0.002 µM
Structure (SMILES): CCCCCCCC/C=C\CCCCCCCC(=O)O [Oleic acid, oleic acid]

Ki (rat L-FABP [7]; [13]): 2.41 ± 0.12 µM
Ki [8, 11]: 1.11 ± 0.04 µM
Ki [9, 12]: 1.03 ± 0.02 µM
Structure (SMILES): CCCCCCCC/C=C\CCCCCCCC(=O)SCCNC(=O)CCNC(=O)[C@H](O)C(C)(C)COP(=O)(O)OP(=O)(O)OC[C@H]1O[C@@H](n2cnc3c(N)ncnc32)[C@H](O)[C@@H]1OP(=O)(O)O [Oleoyl CoA, Oleoyl Coenzyme A]

change in secondary structure (L-FABP/ligand – L-FABP only) (rat L-FABP [1]): no or only small changes
change in secondary structure (L-FABP/ligand – L-FABP only) [2]: no or only small changes
change in secondary structure (L-FABP/ligand – L-FABP only) [3]: no or only small changes
Structure (SMILES): CCCCCCCC/C=C\CCCCCCCC(=O)O[C@@H](CO)COC(=O)CCCCCCCCCCCCCCC [PODG, 1-palmitoyl-2-oleoyl-sn-glycerol]

Structure (SMILES): CCCCCCCC/C=C\CCCCCCCC(=O)O[C@H](COC(=O)CCCCCCCCCCCCCCC)COP(=O)(O)O [POPA, 1-palmitoyl-2-Oleoyl-sn-Glycero-3-Phosphate monosodium salt]
Ki (rat L-FABP [7]; [13]): 9.1 ± 0.8 µM
Ki [8, 11]: 2.8 ± 0.3 µM
Ki [9, 12]: 2.8 ± 0.2 µM

Ki (rat L-FABP [7]): 0.048 ± 0.001 µM
Ki [8]: 0.038 ± 0.001 µM
Ki [9]: 0.043 ± 0.001 µM
Structure (SMILES): CCCCCCCCCCCCCCCC(=O)O [Palmitic acid, palmitic acid]

Ki (rat L-FABP [7]): 0.037 ± 0.004 µM
Ki [8]: 0.029 ± 0.002 µM
Ki [9]: 0.028 ± 0.001 µM
Structure (SMILES): CCCCCCCCCCCCCCCCCC(=O)O [Stearic acid]

Structure (SMILES): CC(C)OC(=O)C(C)(C)Oc1ccc(C(=O)c2ccc(Cl)cc2)cc1 [fenofibrate]
lowering of elevated plasma triglyceride to basal levels [10]: less effective in lowering elevated plasma triglyceride to basal levels

Structure (SMILES): CC(C)(Oc1ccc(C(=O)c2ccc(Cl)cc2)cc1)C(=O)O [fenofibric acid]
Ki, T94T compared with T94A (T94T and T94A): same (or similar) Ki

Structure (SMILES): CC(C)CCC[C@@H](C)CCC[C@@H](C)CCCC(C)CC(=O)O (stereo partly drawn) [phytanic acid]
Ki, T94T compared with T94A (T94T and T94A): same (or similar) Ki
